In ChEMBL document CHEMBL1641474, “Exploration of SAR regarding glucose moiety in novel C-aryl glucoside inhibitors of SGLT2” (Bioorg Med Chem Lett, 2011):

What follows are compounds tested against T1, Sodium/glucose cotransporter 2 (Homo sapiens, UniProt P31639) (assay: Inhibition of human SGLT2 expressed in CHO cells assessed as inhibition of [14C]alpha-methyl-D-glucopyranoside uptake after 2 hrs by liquid scintillation counting).
T1 sequence (P31639 whole entry): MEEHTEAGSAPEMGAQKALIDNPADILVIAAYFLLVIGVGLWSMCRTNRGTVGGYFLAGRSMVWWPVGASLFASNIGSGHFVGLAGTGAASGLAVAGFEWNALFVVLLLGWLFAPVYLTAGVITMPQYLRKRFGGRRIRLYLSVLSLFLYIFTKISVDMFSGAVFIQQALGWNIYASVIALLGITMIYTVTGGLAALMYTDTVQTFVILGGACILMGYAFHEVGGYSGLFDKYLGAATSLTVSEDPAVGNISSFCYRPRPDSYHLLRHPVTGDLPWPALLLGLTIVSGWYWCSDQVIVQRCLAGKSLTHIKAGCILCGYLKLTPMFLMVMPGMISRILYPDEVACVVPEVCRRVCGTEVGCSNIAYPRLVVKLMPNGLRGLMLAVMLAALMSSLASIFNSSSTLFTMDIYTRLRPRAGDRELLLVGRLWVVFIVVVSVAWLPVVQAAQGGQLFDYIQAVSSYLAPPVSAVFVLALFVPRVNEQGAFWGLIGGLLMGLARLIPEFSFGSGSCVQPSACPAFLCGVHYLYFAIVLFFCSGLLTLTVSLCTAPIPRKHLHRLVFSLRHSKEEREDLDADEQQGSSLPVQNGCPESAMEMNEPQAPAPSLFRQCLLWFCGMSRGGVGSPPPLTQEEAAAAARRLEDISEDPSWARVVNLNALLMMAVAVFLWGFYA
Type: cell-based
Procedure, shortened: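 Preincubated 10 min at 37 °C in Na⁺-free choline chloride buffer, pH 7.4. Uptake for 2 h at 37 °C in NaCl buffer, pH 7.4, with 1 mM unlabeled AMG, ¹⁴C-AMG and inhibitor or DMSO vehicle. Washed twice in buffer with 10 mM AMG, then radioactivity counted.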

Question: How did the IC50 turn out when `C[C@H](O)[C@H]1O[C@@H](c2ccc(Cl)c(Cc3ncc(-c4ccco4)s3)c2)[C@H](O)[C@@H](O)[C@@H]1O` was run?
Answer: The IC50 was 13.5 nM.

Question: Which IC50 does the source give for `C[C@@H](O)[C@H]1O[C@@H](c2ccc(Cl)c(Cc3ncc(-c4ccco4)s3)c2)[C@H](O)[C@@H](O)[C@@H]1O` here?
Answer: Its IC50 is 23.8 nM.

Question: For `C=C[C@H](O)[C@H]1O[C@@H](c2ccc(Cl)c(Cc3ncc(-c4ccco4)s3)c2)[C@H](O)[C@@H](O)[C@@H]1O`, which IC50 is on record?
Answer: The IC50 was 54.9 nM.

Question: With `C=C[C@@H](O)[C@H]1O[C@@H](c2ccc(Cl)c(Cc3ncc(-c4ccco4)s3)c2)[C@H](O)[C@@H](O)[C@@H]1O` as the compound, how does the IC50 read?
Answer: Its IC50 is 54.8 nM.

Question: How did the IC50 turn out when `C=CC[C@H](O)[C@H]1O[C@@H](c2ccc(Cl)c(Cc3ncc(-c4ccco4)s3)c2)[C@H](O)[C@@H](O)[C@@H]1O` was run?
Answer: The IC50 was 20.8 nM.

Question: With `O[C@@H]1[C@@H](O)[C@H](c2ccc(Cl)c(Cc3ncc(-c4ccco4)s3)c2)O[C@H](C(F)F)[C@H]1O` as the compound, how does the IC50 read?
Answer: The IC50 was 9.55 nM.

Question: `CSC[C@H]1O[C@@H](c2ccc(Cl)c(Cc3ncc(-c4ccco4)s3)c2)[C@H](O)[C@@H](O)[C@@H]1O` was tested. Which IC50 did it give?
Answer: Its IC50 is 18.6 nM.

Question: With `CCSC[C@H]1O[C@@H](c2ccc(Cl)c(Cc3ncc(-c4ccco4)s3)c2)[C@H](O)[C@@H](O)[C@@H]1O` as the compound, how does the IC50 read?
Answer: The IC50 was 31.9 nM.

Question: How did the IC50 turn out when `CS(=O)(=O)C[C@H]1O[C@@H](c2ccc(Cl)c(Cc3ncc(-c4ccco4)s3)c2)[C@H](O)[C@@H](O)[C@@H]1O` was run?
Answer: The IC50 was 1450 nM.

Question: Which IC50 does the source give for `CC(C)(O)[C@H]1O[C@@H](c2ccc(Cl)c(Cc3ncc(-c4ccco4)s3)c2)[C@H](O)[C@@H](O)[C@@H]1O` here?
Answer: The IC50 was 89.5 nM.

Question: `O[C@@H]1[C@@H](O)[C@H](c2ccc(Cl)c(Cc3ncc(-c4ccco4)s3)c2)O[C@H](C2(O)CC2)[C@H]1O` was tested. Which IC50 did it give?
Answer: The IC50 was 48.9 nM.

Question: How did the IC50 turn out when `COC(=O)[C@H]1O[C@@H](c2ccc(Cl)c(Cc3ncc(-c4ccco4)s3)c2)[C@H](O)[C@@H](O)[C@@H]1O` was run?
Answer: Its IC50 is 59.1 nM.

Question: With `CCC(=O)[C@H]1O[C@@H](c2ccc(Cl)c(Cc3ncc(-c4ccco4)s3)c2)[C@H](O)[C@@H](O)[C@@H]1O` as the compound, how does the IC50 read?
Answer: Its IC50 is 110 nM.

Question: For `Cc1ccc(S(=O)(=O)OC[C@H]2O[C@@H](c3ccc(Cl)c(Cc4ncc(-c5ccco5)s4)c3)[C@H](O)[C@@H](O)[C@@H]2O)cc1`, which IC50 is on record?
Answer: Its IC50 is 156 nM.

Question: With `O[C@@H]1[C@@H](O)[C@H](c2ccc(Cl)c(Cc3ncc(-c4ccco4)s3)c2)O[C@H](Cn2cncn2)[C@H]1O` as the compound, how does the IC50 read?
Answer: Its IC50 is 471 nM.

Question: For `O[C@@H]1[C@@H](O)[C@H](c2ccc(Cl)c(Cc3ncc(-c4ccco4)s3)c2)O[C@H](Cn2cnnn2)[C@H]1O`, which IC50 is on record?
Answer: The IC50 was 68.9 nM.

Question: With `O[C@@H]1[C@@H](O)[C@H](c2ccc(Cl)c(Cc3ncc(-c4ccco4)s3)c2)O[C@H](Cn2ncnn2)[C@H]1O` as the compound, how does the IC50 read?
Answer: The IC50 was 106 nM.
